Laboratory results: ChEMBL document CHEMBL1130167, “NMR-based discovery of lead inhibitors that block DNA binding of the human papillomavirus E2 protein” (J Med Chem, 1997)

What follows are molecules tested against Regulatory protein E2 (Human papillomavirus type 31) (assay: Dissociation constant after binding to human papillomavirus E2 DNA-binding domain (DBD) by observing the changes in [15N]-HSQC spectra.).

SMILES | Kd
O=C(O)CCc1ccc(Oc2ccccc2)cc1 | 2300 µM
O=C(O)CCCCc1ccc(Oc2ccccc2)cc1 | 850 µM
O=C(O)c1ccc(-c2ccc(Oc3ccccc3)cc2)cc1 | 2100 µM
O=C(O)c1ccc(-c2cc(Cl)cc(Cl)c2)cc1 | 60 µM
O=C(O)c1ccc(-c2cc(C(F)(F)F)cc(C(F)(F)F)c2)cc1 | > 10000 µM
O=C(O)c1ccc(-c2cccc([N+](=O)[O-])c2)cc1 | 8900 µM
Nc1cccc(-c2ccc(C(=O)O)cc2)c1 | > 10000 µM
COc1ccccc1-c1ccc(C(=O)O)cc1 | 1700 µM
O=C(O)Cc1cccc(Oc2ccccc2)c1 | > 10000 µM
COc1ccc(-c2ccc(C(=O)O)cc2)cc1 | 8800 µM
O=C(O)c1ccc(-c2cccc(Cl)c2)cc1 | 1200 µM
O=C(O)c1ccc(-c2cccc(C(F)(F)F)c2)cc1 | 320 µM
O=C(O)c1ccc(-c2ccc(Cl)cc2Cl)cc1 | 3500 µM
CN(C)c1ccc(-c2ccc(C(=O)O)cc2)cc1 | 6800 µM
O=C(O)/C=C/C=C/c1ccc(Oc2ccccc2)cc1 | 350 µM
O=C(O)CCCc1ccc(Oc2ccccc2)cc1 | 1900 µM
O=C(O)c1ccc(-c2ccc(Cl)c(Cl)c2)cc1 | 6600 µM
O=C(O)c1ccc(-c2cccc(F)c2)cc1 | 1600 µM
Cc1ccccc1-c1ccc(C(=O)O)cc1 | 2700 µM
Cc1cccc(-c2ccc(C(=O)O)cc2)c1 | 1900 µM
O=C(O)c1ccc(-c2ccc(C(F)(F)F)cc2)cc1 | 1500 µM
O=C(O)c1ccc(-c2ccc(O)cc2)cc1 | > 10000 µM
O=C(O)c1ccc(-c2ccc([N+](=O)[O-])c(Cl)c2)cc1 | > 10000 µM
CC(C)(C)c1ccc(-c2ccc(C(=O)O)cc2)cc1 | > 10000 µM

These molecules were tested on Nucleic Acid (assay: Compound was tested for inhibition activity against HPV-E2 DNA-binding domain (DBD) (human papillomavirus E2) binding to DNA).
Format: nucleic-acid assay
Method in brief: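 Filter-binding assay: binding reactions at room temperature for 10 min in binding buffer (20 mM Tris-HCl pH 7.5, 100 mM NaCl, 5 mM DTT, 1 mM EDTA, BSA) with 4 nM DNA and 400 nM E2 DBD. Compounds were added from DMSO stocks at various concentrations. Mixtures were filtered through nitrocellulose, washed with buffer lacking BSA and counted by scintillation. IC50 was read from concentration versus percent inhibition plots.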

SMILES | IC50
O=C(O)c1ccc(-c2cc(Cl)cc(Cl)c2)cc1 | 150 µM
O=C(O)/C=C/C=C/c1cccc(Oc2cc(Cl)cc(Cl)c2)c1 | 10 µM
O=C(O)/C=C/C=C/c1ccc(Oc2ccccc2)cc1 | 75 µM
O=C(O)CCCc1ccc(Oc2ccccc2)cc1 | > 1000 µM
O=C(O)c1ccc(-c2ccccc2)cc1 | > 1000 µM
